Type in all cases: biochemical
For one assay, the target named is T1, mDAGLα (Mus musculus, UniProt Q6WQJ1).
T1 sequence (Q6WQJ1 1-1044): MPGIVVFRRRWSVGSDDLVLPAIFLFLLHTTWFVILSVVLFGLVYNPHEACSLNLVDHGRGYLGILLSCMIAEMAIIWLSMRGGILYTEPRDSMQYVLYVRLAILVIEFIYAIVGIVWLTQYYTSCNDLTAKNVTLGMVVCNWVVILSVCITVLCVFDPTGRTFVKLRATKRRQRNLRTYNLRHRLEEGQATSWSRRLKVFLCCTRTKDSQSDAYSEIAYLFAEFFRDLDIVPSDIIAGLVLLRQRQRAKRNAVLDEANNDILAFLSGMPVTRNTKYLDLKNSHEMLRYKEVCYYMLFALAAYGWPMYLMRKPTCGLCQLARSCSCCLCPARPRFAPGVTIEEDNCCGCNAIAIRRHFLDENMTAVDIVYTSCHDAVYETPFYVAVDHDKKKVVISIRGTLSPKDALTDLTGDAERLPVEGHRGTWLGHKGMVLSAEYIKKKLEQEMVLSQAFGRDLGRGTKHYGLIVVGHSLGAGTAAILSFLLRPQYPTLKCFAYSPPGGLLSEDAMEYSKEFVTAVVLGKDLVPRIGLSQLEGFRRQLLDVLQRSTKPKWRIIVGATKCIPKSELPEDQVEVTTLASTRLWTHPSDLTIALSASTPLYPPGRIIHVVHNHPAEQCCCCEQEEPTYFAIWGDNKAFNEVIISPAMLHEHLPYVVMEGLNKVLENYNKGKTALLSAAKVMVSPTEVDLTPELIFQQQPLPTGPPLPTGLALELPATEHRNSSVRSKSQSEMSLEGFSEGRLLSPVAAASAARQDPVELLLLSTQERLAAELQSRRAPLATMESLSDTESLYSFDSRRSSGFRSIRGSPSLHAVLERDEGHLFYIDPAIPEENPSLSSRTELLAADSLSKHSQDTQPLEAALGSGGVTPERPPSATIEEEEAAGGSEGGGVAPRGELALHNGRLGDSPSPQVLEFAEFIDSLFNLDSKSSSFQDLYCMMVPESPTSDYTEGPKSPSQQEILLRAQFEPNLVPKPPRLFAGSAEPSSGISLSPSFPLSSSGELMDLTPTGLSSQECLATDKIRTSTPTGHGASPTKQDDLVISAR
Nature of the assay: gel-based ABPP, mouse brain membrane proteome. The note with it: 10 μM. In a few lines: (§1)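 Mouse brain was dounce-homogenized in 20 mM HEPES pH 7.2 with DTT, MgCl2 and benzonase. The membrane pellet from ultracentrifugation (100,000g, 45 min, 4 °C) was used at 2 μg/μL. It was preincubated with test compound in DMSO (30 min, rt), then labeled with MB064 (250 nM) or FP-TAMRA (500 nM) for 15 min at rt. Samples ran on 10% SDS-PAGE; fluorescence was normalized to Coomassie staining.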

Another assay has as its target T2, hMAGL (Homo sapiens, UniProt Q99685).
T2 sequence (Q99685 1-303): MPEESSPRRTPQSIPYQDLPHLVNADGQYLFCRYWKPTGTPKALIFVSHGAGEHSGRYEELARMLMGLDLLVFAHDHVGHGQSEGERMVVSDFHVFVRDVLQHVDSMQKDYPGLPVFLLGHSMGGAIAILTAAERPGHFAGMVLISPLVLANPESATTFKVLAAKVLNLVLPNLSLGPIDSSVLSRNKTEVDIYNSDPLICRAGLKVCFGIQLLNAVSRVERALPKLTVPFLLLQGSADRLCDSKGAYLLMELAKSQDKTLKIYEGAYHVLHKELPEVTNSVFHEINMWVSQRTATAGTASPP
The assay is described as follows: natural substrate-based fluorescence assay MAGL. The conditions noted are these: 10 μM.

Another assay addresses T3, mDAGLβ (Mus musculus, UniProt Q91WC9).
T3 sequence (Q91WC9 1-669): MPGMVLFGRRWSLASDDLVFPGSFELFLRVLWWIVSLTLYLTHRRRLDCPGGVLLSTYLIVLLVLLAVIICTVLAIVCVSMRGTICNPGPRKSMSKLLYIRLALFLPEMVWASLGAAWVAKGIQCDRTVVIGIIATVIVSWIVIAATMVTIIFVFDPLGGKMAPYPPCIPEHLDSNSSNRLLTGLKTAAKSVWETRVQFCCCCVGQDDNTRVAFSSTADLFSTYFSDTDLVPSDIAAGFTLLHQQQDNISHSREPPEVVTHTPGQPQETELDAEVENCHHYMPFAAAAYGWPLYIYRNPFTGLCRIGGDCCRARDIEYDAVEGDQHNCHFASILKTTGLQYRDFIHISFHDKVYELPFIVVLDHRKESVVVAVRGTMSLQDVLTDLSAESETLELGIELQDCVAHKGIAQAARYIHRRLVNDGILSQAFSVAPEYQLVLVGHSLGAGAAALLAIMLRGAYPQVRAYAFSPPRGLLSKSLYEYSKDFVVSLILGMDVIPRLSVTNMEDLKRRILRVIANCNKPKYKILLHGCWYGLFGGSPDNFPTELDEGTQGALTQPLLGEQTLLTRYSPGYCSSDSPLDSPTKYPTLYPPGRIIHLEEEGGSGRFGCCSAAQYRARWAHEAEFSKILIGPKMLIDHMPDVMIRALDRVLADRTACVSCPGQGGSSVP
The assay is described as follows: gel-based ABPP, mouse brain membrane proteome. The note with it: 10 μM. Put shortly: as §1

The target in another assay is T4, PLAAT5 (Homo sapiens, UniProt Q96KN8).
T4 sequence (Q96KN8 1-279): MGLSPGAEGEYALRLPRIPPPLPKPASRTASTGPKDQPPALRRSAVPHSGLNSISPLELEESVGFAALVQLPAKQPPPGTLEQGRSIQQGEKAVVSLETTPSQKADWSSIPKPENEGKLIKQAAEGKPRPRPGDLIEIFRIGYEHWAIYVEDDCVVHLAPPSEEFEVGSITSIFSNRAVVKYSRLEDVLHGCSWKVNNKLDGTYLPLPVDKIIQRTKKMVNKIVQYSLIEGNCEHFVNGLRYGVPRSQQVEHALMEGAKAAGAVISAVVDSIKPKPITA
In a few lines: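 Human PLAAT cDNA (C-terminal FLAG, pcDNA3.1) was PEI-transfected into HEK293T; cytosol came from a 100,000g spin. Cytosol was preincubated with test compound (30 min, rt), then MB064 (20 min, rt). Conditions: PLAAT2 0.25 μg/μL, 250 nM; PLAAT3 0.5 μg/μL, 250 nM; PLAAT4/5 1 μg/μL, 500 nM. In-gel fluorescence was normalized to Coomassie, in triplicate. Single-concentration screen or IC50 from dose–response curves.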

As to `O=C(CCCc1ccccc1)C(=O)NCCc1ccc(Oc2ccccc2)cc1` [Compound 51, 2-Oxo-N-(4-phenoxyphenethyl)-5-phenylpentanamide], the “inhibition of DAGLα (in words)” value at mDAGLα was “not inhibited”. Further, the “inhibition of MAGL (in words)” value at hMAGL is “not inhibited”. Moreover, the “inhibition of DAGLβ (in words)” value at mDAGLβ is recorded as “not inhibited”. Besides, on PLAAT5, the “higher potency for PLAAT5 than initial hit” value is reported as 10 fold.
